miR-122 sensor: miR-122 inhibition in Huh7 cells. activation (reporter increase), % at 12.5 µM. 0.3% of 340,000 active. Huh7 miR-122 Renilla luciferase sensor, 48 h; neutral wells = 0, positive control = 100. AID 602342;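 active = mean replicate activation score at least 90 and every replicate individually at or above 90; inconclusive = only one of the two criteria met; inactive = neither criterion met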;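 also: higher luciferase means less miR-122 activity so hits act as miR-122 inhibitors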
CAL PDZ FP-1: CAL PDZ (human) peptide binding inhibition | inhibition, % at 24.9 µM | Q9HD26 | 0.92% of 300,000 active | purified CAL PDZ, TMR-peptide fluorescence polarization, 1 h | AID 602252;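 active = mean inhibition of at least 30% with at least half of replicates also reaching 30%; inconclusive = no clear call, values can overlap the other calls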;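 also: 0% = DMSO neutral control and 100% = excess unlabeled competitor peptide PRC23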
CAL PDZ FP-2: inhibitors of human CAL PDZ peptide binding | Q9HD26 | purified CAL PDZ, TMR-peptide fluorescence polarization, 1 h | inhibition, % at 20 µM | 0.02% of 330,000 active | AID 504414;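 active = highest replicate inhibition of at least 40%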;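 also: plate controls were DMSO neutral control wells for no effect and unlabeled competitor peptide control wells for full effect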
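Test system: tagged CAL PDZ domain / Buffer or medium: sodium phosphate/NaCl buffer pH 7.4 with TCEP, IgG, Thesit / Reagent: TMR-labelled reporter peptide T*-PRC34 bound in PDZ groove / Compound dosing: single point, 20 µM / Schedule: 1 h incubation at room temperature before polarization reading / Technique: fluorescence polarization (mP) / Benchmarks: unlabelled peptide, DMSO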
PglD DTNB: inhibitors of Campylobacter jejuni PglD acetyltransferase. inhibition, % at 12.5 µM. 0.098% of 360,000 active. purified PglD enzyme, DTNB colorimetric CoA detection; in the data active = inhibition above about 16%, passing the limit was not always enough; inconclusive = no clear call, values can overlap the other calls
Cneo AK release: causes C. neoformans cell lysis; adenylate kinase release luminescence, 4 h; normalised: neutral wells 0, clomiphene wells 100; AID 651654; 0.2% of 360,000 active; lysis activity, % at 15 µM;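 active = mean lysis activity across replicates of at least 80%, whatever share of replicates individually reach that level; inactive = mean lysis activity below 80%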
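Test system: log-phase Cryptococcus neoformans yeast cells. Input: 5 × 10^6 yeast cells/mL. Medium: fresh YPD growth medium. Doses: single dose. Incubation: static 4 h at 37 °C with compound, 1 h detection. Measured by: luminescent adenylate kinase detection reagent. Read-out: signal increase indicating cell lysis. Benchmarks: Clomiphene.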
* = called active by the depositor; ? = inconclusive; · = no result given; ! = not active in a repeat; [ ] = dose if it differs, or a comment. Rows were chosen to be rich in hits. Some 1.1% of all compounds tested hit in one or more screens of this group.

SMILES	miR-122 sensor	CAL PDZ FP-1	CAL PDZ FP-2	PglD DTNB	Cneo AK release
CSCC(C)N1CCC(n2nccc2NC(=O)CCCc2ccccc2)CC1 (stereo unspecified)	-0.5	0.0	-2.3	-1.5	-0.3
O=C(/C=C\c1ccc2c(c1)OCO2)CC1(O)C(=O)Nc2ccccc21 (stereo unspecified)	4.5	89.0*	·	1.4	-2.6
CN(C)CCCn1c(=S)[nH]c2sc3c(c2c1=O)CCCC3	-4.2	49.1*	-1.4	-6.2	-1.0
O=c1cccc2c1c1cc[nH]c3ccc(=O)n2c31	-5.6	48.7*	-1.0	4.6	-0.3
CCCNC(=O)C[C@@H]1CC[C@@H]2[C@@H](COc3ccc(NC(=O)CCC)cc3C(=O)N2C)O1	13.0[16.7 µM]	·	·	2.4	104.8*
Cc1noc(C)c1NC(=O)N(C)C[C@H]1Oc2ccc(N(C)C)cc2C(=O)N([C@H](C)CO)C[C@@H]1C	30.2[16.7 µM]	·	·	3.4	101.7*
CC(C)NC(=O)Nc1ccc2c(c1)CC(=O)N([C@@H](C)CO)C[C@H](C)[C@@H](CN(C)C(=O)Nc1cccc3ccccc13)O2	-0.5[16.7 µM]	·	·	0.7	10.0
Cc1cccc(NS(=O)(=O)c2csc(C(N)=O)c2)c1	110.6*	-0.7	-1.7	8.8	-1.0
O=C(NCc1cccnc1)c1ccc(NC(=O)c2ccco2)cc1	-3.4	135.1*	-0.7	4.9	0.1
CC1CCN(c2ncnc3ccccc23)CC1	·	-1.8	0.1	·	·
COc1ccc(C(C)(C)C)cc1NC(=O)COC(=O)c1cnc(C)cn1	-2.3	2.9	-0.9	2.4	1.6
COc1ccc(NS(=O)(=O)c2csc(C(N)=O)c2)cc1	·	-7.1	-0.6	-9.4	0.2
COc1cccc(C(=O)NC2CCCc3ccccc32)c1 (stereo unspecified)	10.8	-3.6	2.1	5.6	1.3
CC(C)(C)[C@@H]1CCC(=O)N(CC[C@H](Sc2ccc(Br)cc2)c2ccccc2)CC1	·	-2.2	-0.2	-0.9	-1.5
CC(=O)c1cccc(CN2CCN(CCc3ccccc3)C(CCO)C2)c1 (stereo unspecified)	·	63.4*	-0.5	·	·
CCCNC(=O)NC[C@@H]1[C@@H](c2ccc(C3=CCCC3)cc2)[C@@H](CO)N1C(=O)CC	142.9*[16.7 µM]	·	·	3.0	-3.0
O=C(CCCNC(=O)c1ccc(Cl)cc1)Nc1nccs1	·	0.4	-1.4	2.1	86.9*
O=S(=O)(c1ccc2c(c1)OCCO2)N(Cc1ccc(F)cc1)Cc1nnc(-c2cccs2)o1	8.0	42.9*	-2.0	-4.5	0.3
Cc1ccc(-n2ncc3c2CCCC3NC(=O)CCc2c(C)noc2C)cc1C (stereo unspecified)	3.7	33.0*	-0.8	1.3	-2.4
CCN(CC)S(=O)(=O)c1ccc(N2CCOCC2)c(NC(=O)c2cccc3ccccc23)c1	-3.1	1.5	-0.1	-2.6	2.4
COCCn1c(C)cc(C(=O)COC(=O)c2cccc(O)c2)c1C	-2.9	-0.9	-1.8	·	·
CCC(C)(C)NC(=O)C(c1ccc(C)cc1)N(Cc1ccco1)C(=O)CCC(=O)Nc1nccs1 (stereo unspecified)	-4.1	·	-2.3	-1.3	0.0
S=C1NC2(CCCC2)N=C1c1ccccc1	·	-4.7	-2.1	·	·
N#Cc1ccc(CSCC(=O)NN=C2CCCC2)cc1	-7.6	-2.8	-0.7	-0.5	-1.9
CO[C@H]1CC[C@H]2CCOc3ccc(C#N)cc3C(=O)N(C)C[C@@H](OC)[C@H](C)C(=O)N(C)C[C@@H]1O2	·	·	·	0.9	4.4
SMILES	miR-122 sensor	CAL PDZ FP-1	CAL PDZ FP-2	PglD DTNB	Cneo AK release
CN(C)S(=O)(=O)c1ccc(NS(=O)(=O)/C=C/c2ccccc2)cc1	165.1*	-3.2	-0.7	2.5	-5.1
COCC1CCN(C(=O)c2ccc3oc(C(C)C)nc3c2)C1 (stereo unspecified)	-3.8	·	·	0.6	-0.7
CC(=O)c1nccs1	2.2	32.5*	0.1	-1.3	0.5
COCCNC(=S)Nc1cc2oc3ccccc3c2cc1OC	30.5	31.3*	-0.3	5.0	16.5
C[C@@H]1CN([C@@H](C)CO)C(=O)Cc2cc(NC(=O)NC3CCCCC3)ccc2O[C@@H]1CN(C)S(=O)(=O)c1ccc(Cl)cc1	-18.8[16.7 µM]	·	·	10.1	5.1
O=C(CC(=O)NCc1cccnc1)NCc1cccnc1	0.4	-4.8	-0.6	-7.0	0.2
Cn1c(N)c(C(=O)COC(=O)CC2CC3CCC2C3)c(=O)n(C)c1=O (stereo unspecified)	·	87.5*	9.9	1.4	-0.8
COc1ccc(-c2ccc(SCC(=O)c3ccccc3)nn2)cc1OC	·	71.1*	-8.9	-1.5	0.0
Cc1ccc(CNC(=S)Nc2ccc(OC(F)F)cc2C)cc1	·	-8.4	0.2	·	·
COc1ccc2nc(C)cc(N/N=C/c3ccccc3)c2c1	-14.2	·	14.1	-0.1	-0.4
O=C(C[C@H]1CC[C@H]2[C@@H](COC[C@H](O)CN2C(=O)C2CCCC2)O1)NCc1ccncc1	2.2[16.7 µM]	·	·	5.4	0.1
CCOC(=O)N1CCC(=NNC(=O)c2cc3ccccc3cc2O)CC1	-7.3	·	-4.3	-3.5	0.1
OCCNc1ncnc2c1c(-c1ccccc1)c(-c1ccccc1)n2Cc1ccco1	-6.7	65.8*	-1.8	-8.0	4.7
C[C@@H]1CN([C@@H](C)CO)C(=O)c2cc(C#CC3CC3)cnc2O[C@@H]1CN(C)Cc1ccccn1	-0.8[16.7 µM]	·	·	2.0	2.0
COCCNC(=O)C[C@@H]1CC[C@H]2[C@@H](COC[C@H](O)CN2Cc2cccc(-c3ccncc3)c2)O1	-2.5[16.7 µM]	·	·	4.1	108.5*
COc1ccc(CNC(=O)C(c2ccco2)N(C(=O)c2csnn2)c2cccc(C)c2C)cc1 (stereo unspecified)	97.4*	-1.2	·	0.6	1.4
CN1CCCN(C(=O)c2ccc(Cl)cc2)CC1	-0.2	-1.6	0.2	-6.8	1.5
Cc1ccc(NS(=O)(=O)c2ccc3[nH]c(=O)c(=O)[nH]c3c2)cc1Cl	7.3	-5.9	-4.1	·	·
COc1ccc(C(=O)NCC(=O)OCc2ccc(Cl)cc2Cl)cc1OC	2.8	·	0.1	-2.7	-0.3
COc1ccccc1CNc1cccc(C)n1	-2.2	·	·	-4.4	2.1
CNC[C@@H]1OCCCC[C@@H](C)Oc2ccc(NC(=O)c3ccccc3)cc2C(=O)N([C@H](C)CO)C[C@@H]1C	-3.3[16.7 µM]	·	·	-2.0	-0.8
Cc1cc(C)n(C(=O)c2cccc(S(=O)(=O)N3CCOCC3)c2)n1	0.4	63.6*	-0.2	-6.4	-0.8
CC1=CC(C)C(CN(CCC[N+](C)(C)C)C(=O)Nc2ccccc2)C(C)C1 (stereo unspecified)	·	42.1*	-0.4	·	·

Bioassay records (PubChem BioAssay)
